{"source": "ChEMBL document CHEMBL1136410", "about": "“Design, synthesis, and biological evaluation of angiogenesis inhibitors: aromatic enone and dienone analogues of curcumin” (2003)", "key": {"[1]": {"assay": "In vitro percent inhibition of […] murine endothelial cell proliferation garnered from C57BL/6 mice infected with ectotropic virus at 6 ug/mL", "type": "functional", "conditions": "Mus musculus", "outline": "(§1)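 SVR cells (C57BL/6 murine endothelial cells immortalized with SV40 large T and activated H-ras) plated at 10,000/well on gelatinized wells. Grown 24 h at 37 °C, 10% CO2, in 5% DMEM. Medium then replaced with fresh 5% DMEM containing 3 or 6 µg/mL compound (from 1 mg/mL DMSO stocks) for 72 h. Surviving trypsinized cells Coulter-counted; percent inhibition versus DMSO control.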"}, "[2]": {"assay": "In vitro percent inhibition of […] murine endothelial cell proliferation garnered from C57BL/6 mice infected with ectotropic virus at 3 ug/mL", "type": "functional", "conditions": "Mus musculus", "outline": "as §1"}}}
{"compound": "Cc1ccc(C(=O)/C=C/c2c(Cl)cccc2Cl)cc1", "values": [{"measurement": "inhibition at 6 µg/mL", "setting": "[1]", "value": 98.1, "unit": "%"}, {"measurement": "inhibition at 3 µg/mL", "setting": "[2]", "value": 98.2, "unit": "%"}]}
{"compound": "O=C(/C=C/c1c(Cl)cccc1Cl)c1ccccc1", "values": [{"measurement": "inhibition at 6 µg/mL", "setting": "[1]", "value": 97.5, "unit": "%"}, {"measurement": "inhibition at 3 µg/mL", "setting": "[2]", "value": 92.9, "unit": "%"}]}
{"compound": "O=C(/C=C/c1ccccc1)c1ccc2ccccc2c1", "values": [{"measurement": "inhibition at 6 µg/mL", "setting": "[1]", "value": 94.7, "unit": "%"}, {"measurement": "inhibition at 3 µg/mL", "setting": "[2]", "value": 92.2, "unit": "%"}]}
{"compound": "O=C(/C=C/c1ccccc1)/C=C/c1ccccc1", "values": [{"measurement": "inhibition at 6 µg/mL", "setting": "[1]", "value": 97.7, "unit": "%"}, {"measurement": "inhibition at 3 µg/mL", "setting": "[2]", "value": 96.6, "unit": "%"}]}
{"compound": "O=C1/C(=C/c2ccccn2)CCC/C1=C\\c1ccccn1", "values": [{"measurement": "inhibition at 6 µg/mL", "setting": "[1]", "value": 96.7, "unit": "%"}, {"measurement": "inhibition at 3 µg/mL", "setting": "[2]", "value": 92.9, "unit": "%"}]}
{"compound": "O=C(/C=C/c1c(Cl)cccc1Cl)/C=C/c1c(Cl)cccc1Cl", "values": [{"measurement": "inhibition at 6 µg/mL", "setting": "[1]", "value": 90.4, "unit": "%"}, {"measurement": "inhibition at 3 µg/mL", "setting": "[2]", "value": 87.1, "unit": "%"}]}
{"compound": "O=C1/C(=C/c2ccccc2)CCC/C1=C\\c1ccccc1", "note": "[2,6-DIBENZYLIDENECYCLOHEXANONE]", "values": [{"measurement": "inhibition at 6 µg/mL", "setting": "[1]", "value": 97.7, "unit": "%"}, {"measurement": "inhibition at 3 µg/mL", "setting": "[2]", "value": 94.4, "unit": "%"}]}
{"compound": "O=C(/C=C/c1ccccc1)c1ccccc1", "note": "[CHALCONE]", "values": [{"measurement": "inhibition at 6 µg/mL", "setting": "[1]", "value": 94.4, "unit": "%"}, {"measurement": "inhibition at 3 µg/mL", "setting": "[2]", "value": 92.8, "unit": "%"}]}
{"compound": "COc1cc(/C=C2\\CCC/C(=C\\c3ccc(O)c(OC)c3)C2=O)ccc1O", "note": "[CYCLOVALONE]", "values": [{"measurement": "inhibition at 6 µg/mL", "setting": "[1]", "value": 96, "unit": "%"}, {"measurement": "inhibition at 3 µg/mL", "setting": "[2]", "value": 90.1, "unit": "%"}]}
{"compound": "O=C(/C=C/c1ccccn1)c1ccccc1", "note": "[WR-190433]", "values": [{"measurement": "inhibition at 6 µg/mL", "setting": "[1]", "value": 96.9, "unit": "%"}, {"measurement": "inhibition at 3 µg/mL", "setting": "[2]", "value": 89.1, "unit": "%"}]}
